Experimental data reported in ChEMBL document CHEMBL1138240, “Identifying merozoite surface protein 4 and merozoite surface protein 7 Plasmodium falciparum protein family members specifically binding to human erythrocytes suggests a new malarial parasite-redundant survival mechanism” (J Med Chem, 2007).
Active and inactive are the calls of the source. No cut-off for these calls is given here. Peptide text beside a SMILES is read from it.

What was measured:
Plasmodium falciparum [1] = assay: Inhibition of Plasmodium falciparum FCB2 merozoite invasion of human erythrocytes at 200 uM; assay type: functional
Procedure, shortened: (§1)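 Sorbitol-synchronized P. falciparum FCB-2 was grown to late schizonts and set at 0.5% parasitemia and 5% hematocrit in RPMI 1640 with 10% O+ plasma. Peptides were added at 100 or 200 µM, in triplicate. Plates were incubated 18 h at 37 °C under 5% O2/5% CO2/90% N2. RBC were stained with hydroethidine 15 µg/mL for 30 min, washed, and read by flow cytometry (FL2). Values are mean ± SD of three experiments.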

Plasmodium falciparum [2] = assay: Inhibition of Plasmodium falciparum FCB2 merozoite invasion of human erythrocytes at 100 uM; assay type: functional; design: scale not given: the % may be the effect or the level left; procedure, shortened: as §1
Plasmodium falciparum [3] = assay: Inhibition of Plasmodium falciparum FCB2 merozoite invasion of human erythrocytes at 0.5 mg/mL; assay type: functional
Procedure, shortened: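 Sorbitol-synchronized FCB-2 cultures grown to late schizont stage at 0.5% parasitemia and 5% hematocrit in RPMI 1640 with 10% O-positive plasma. Agent added in triplicate, then incubated 18 h at 37 °C under 5% O2/5% CO2/90% N2. Erythrocytes stained with 15 µg/mL hydroethidine for 30 min at 37 °C. Invasion read by flow cytometry (FL2).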

[4] = Binding affinity to 52 kDa erythrocyte membrane protein in human erythrocytes; assay type: cell-based
Procedure, shortened: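 Saturation binding used RBC at 1.5 × 10^7 cell/µL with 125I-peptide at 0–1800 nM, with or without 200-fold excess unlabeled peptide, for 90 min. Free label was sampled from the supernatant. Cells were washed twice with HBS and bound counts were measured by gamma counting, in triplicate. Affinity constant and sites per cell came from saturation curves; Hill coefficient came from a Hill plot.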

Erythrocyte [5] = assay: Binding affinity to 52 kDa erythrocyte membrane protein in neuraminidase treated human erythrocytes at 1 mg/mL after 1 hr relative to control; assay type: cell-based
Erythrocyte [6] = assay: Binding affinity to 52 kDa erythrocyte membrane protein in trypsin treated human erythrocytes at 1 mg/mL after 1 hr relative to control; assay type: cell-based
Procedure, shortened: (§2)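 Human RBC (1.5 × 10^7 cell/µL in HBS pH 7.2, 1 mL) were treated for 1 h at 37 °C with shaking. […] used neuraminidase at 150 µU/mL. […] used trypsin and chymotrypsin at 1 mg/mL final. Cells were spun and washed thrice with HBS, then tested in the 125I-peptide binding assay. Specific binding is given as % of untreated-RBC control.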

Erythrocyte [7] = assay: Binding affinity to 52 kDa erythrocyte membrane protein in chymotrypsin treated human erythrocytes at 1 mg/mL after 1 hr relative to control; assay type: cell-based; procedure, shortened: as §2
Erythrocyte [8] = assay: Displacement of [125I]MSP-4 20494 peptide from 52 kDa erythrocyte membrane protein in human erythrocytes at 30 uM; assay type: cell-based
Procedure, shortened: (§3)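 Competition used 125I-labeled MSP-4 peptide 20494 at 300 nM with 1 × 10^7 human RBC. Unlabeled competitor peptides were present at 3–30 µM. Incubation was 90 min at room temperature. Cells were washed three times with HBS and cell-bound radioactivity was counted on a gamma counter.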

Erythrocyte [9] = assay: Displacement of [125I]MSP-4 20494 peptide from 52 kDa erythrocyte membrane protein in human erythrocytes; assay type: cell-based; procedure, shortened: as §3
Plasmodium falciparum [10] = assay: Inhibition of Plasmodium falciparum FCB2 merozoite invasion of human erythrocytes at […]; assay type: functional

Compound | Kd [4] [nM] | Activity (Erythrocyte [5]) [%] | Activity (Erythrocyte [6]) [%] | Activity (Erythrocyte [7]) [%] | Activity (Erythrocyte [8]) [%] | Activity (Erythrocyte [9]) | inhibition at 200 µM (Plasmodium falciparum [1]) [%] | Activity (Plasmodium falciparum [2]) [%] | inhibition at 500 µg/mL (Plasmodium falciparum [3]) [%] | inhibition (Plasmodium falciparum [10]) [%]
H-KNVHVLINGNSIIDEIEKNEY-OH |  |  |  |  |  |  | 29 | 10 |  | 
CCN(CC)CCCC(C)Nc1ccnc2cc(Cl)ccc12 (centres undefined) [CHLOROQUINE] |  |  |  |  |  |  |  |  | 100 | 
CC(C)C[C@H](NC(=O)[C@H](CCCCN)NC(=O)[C@H](CC(=O)O)NC(=O)[C@H](CC(=O)O)NC(=O)CNC(=O)[C@H](CS)NC(=O)CN)C(=O)N[C@@H](CS)C(=O)N[C@@H](CCC(=O)O)C(=O)N[C@@H](Cc1ccc(O)cc1)C(=O)N[C@H](C(=O)NCC(=O)N[C@@H](CC(N)=O)C(=O)N[C@@H](CCCNC(=N)N)C(=O)N[C@@H](CCCNC(=N)N)C(=O)N[C@H](C(=O)N[C@@H](CCCCN)C(=O)N[C@@H](CS)C(=O)N[C@@H](CCCCN)C(=O)N[C@@H](CS)C(=O)N[C@@H](CCCCN)C(=O)O)C(C)C)C(C)C (H-GCGDDKLCEYVGNRRVKCKCK-OH) |  |  |  |  |  |  | 18 | 3 |  | 
H-MRILGEEKPNVDGVSTSNTPY-OH |  |  |  |  |  |  | 11 | 9 |  | 
H-KQNSHLSEKKIKPEEEYKKF-OH |  | 57 | 88 | 73 |  |  | 83 | 22 |  | 
O=C(O)CN(CCOCCOCCN(CC(=O)O)CC(=O)O)CC(=O)O [EGTAZIC ACID] |  |  |  |  |  |  |  |  |  | 83

The next lines start with results.

Kd [4] [nM] | Activity (Erythrocyte [5]) [%] | Activity (Erythrocyte [6]) [%] | Activity (Erythrocyte [7]) [%] | Activity (Erythrocyte [8]) [%] | Activity (Erythrocyte [9]) | Compound | inhibition at 200 µM (Plasmodium falciparum [1]) [%] | Activity (Plasmodium falciparum [2]) [%] | inhibition at 500 µg/mL (Plasmodium falciparum [3]) [%] | inhibition (Plasmodium falciparum [10]) [%]
470 | 73 | 57 | 133 | 50 |  | CC(C)C[C@H](NC(=O)[C@H](CCCCN)NC(=O)[C@H](Cc1ccc(O)cc1)NC(=O)CNC(=O)[C@H](CCC(=O)O)NC(=O)[C@H](CCCCN)NC(=O)[C@H](CS)NC(=O)[C@H](CCCCN)NC(=O)[C@H](CS)NC(=O)[C@H](CCCCN)NC(=O)[C@@H](NC(=O)[C@H](CCCNC(=N)N)NC(=O)[C@H](CCCNC(=N)N)NC(=O)[C@H](CC(N)=O)NC(=O)CNC(=O)[C@@H](NC(=O)[C@H](Cc1ccc(O)cc1)NC(=O)[C@@H](N)CCC(=O)O)C(C)C)C(C)C)C(=O)N[C@@H](CCC(=O)O)C(=O)NCC(=O)O (H-EYVGNRRVKCKCKEGYKLEG-OH) | 20 | 16 |  | 
 |  |  |  |  | inactive | H-MWIVKFLIVVHFFIICTINFY-OH |  |  |  | 
 | 73 | 0 | 34 |  |  | H-KDKEYHEQFKNYIYGVYSYA-OH | 24 | 7 |  | 
600 | 105 | 0 | 160 |  |  | H-NLGLFGKNVLSKVKAQSETDY-OH | 59 | 9 |  | 
450 | 100 | 10 | 0 |  |  | H-KPEEEYKKFLEYSFNLLNTM-OH | 49 | 9 |  | 
550 | 105 | 174 | 223 |  |  | H-IKNKKLEKLKNIVSGDFVGNY-OH | 68 | 22 |  | 
